Most compounds without a hit are left out; they make up all but 1.4% or so of the library.
Furin inhibitor: human furin inhibitors, primary screen, biochemical, fluorescence intensity | P09958 | purified furin, fluorogenic substrate cleavage | inhibition, % at 20 µM or 30 µM | 0.061% of 220,000 active | AID 463115, 2010; in the data active means inhibition above about 25%
Target sequence (P09958 108-714 limits assumed): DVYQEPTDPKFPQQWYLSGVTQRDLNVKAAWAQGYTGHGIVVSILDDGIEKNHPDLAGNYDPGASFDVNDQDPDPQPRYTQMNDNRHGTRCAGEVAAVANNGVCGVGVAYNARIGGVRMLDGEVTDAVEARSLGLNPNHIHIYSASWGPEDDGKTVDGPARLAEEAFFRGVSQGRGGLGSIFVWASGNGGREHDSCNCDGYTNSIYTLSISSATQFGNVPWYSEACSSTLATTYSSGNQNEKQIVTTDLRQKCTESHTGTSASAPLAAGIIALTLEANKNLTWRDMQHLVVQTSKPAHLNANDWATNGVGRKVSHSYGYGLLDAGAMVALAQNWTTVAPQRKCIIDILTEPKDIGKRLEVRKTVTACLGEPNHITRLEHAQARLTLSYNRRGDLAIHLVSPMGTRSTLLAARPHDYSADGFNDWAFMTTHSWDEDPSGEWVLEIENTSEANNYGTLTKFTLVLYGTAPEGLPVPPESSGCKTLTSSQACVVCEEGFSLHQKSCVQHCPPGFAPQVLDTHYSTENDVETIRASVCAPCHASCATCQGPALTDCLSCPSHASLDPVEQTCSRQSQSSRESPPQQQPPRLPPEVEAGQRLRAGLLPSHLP
thrombin 1536: human alpha-thrombin inhibitors, primary screen, counter-screen for coagulation protease inhibitor project, biochemical, 1536-well, fluorogenic AMC substrate; Prothrombin (Homo sapiens), P00734; Boc-VPR-AMC fluorogenic substrate cleavage; inhibition, % at 5 µM; 0.26% of 220,000 active; AID 1046, 2008;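 active means inhibition at or above 40%; inactive means inhibition below 40%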;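 further: 0% = enzyme with no compound and 100% = wells without enzyme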
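Assay system: human alpha-thrombin enzyme. Reagent: Boc-VPR-AMC substrate, 15 µM final. Compound dosing: one concentration per compound, 5 µM, with 0.2% DMSO. Incubation: room-temperature reaction. Technique: AMC fluorescence, 355/460 nm. Measure: % inhibition relative to enzyme controls and enzyme-free blanks.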
FXIIa inh 1536: human FXIIa protease inhibitors, primary screen, biochemical, 1536-well; purified FXIIa, Boc-QGR-AMC fluorogenic substrate, 2 h; inhibition, % at 5 µM; 0.3% of 220,000 active; in the data active means inhibition above about 40%;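 further: 0% = enzyme with no compound and 100% = blank without enzyme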
FXIa inh 1536: human FXIa protease inhibitors, primary screen, biochemical, 1536-well | purified FXIa, Boc-Glu-Ala-Arg-AMC fluorogenic substrate | inhibition, % at 5 µM | 0.14% of 220,000 active | AID 798, 2007;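 active means inhibition of at least 40%; inactive means inhibition below 40%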;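 further: fluorescence of freed AMC excited at 355 nm; 0% = enzyme without compound and 100% = no enzyme blank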
KLK5 inh: human KLK5 protease inhibitors, primary screen, biochemical, 1536-well | recombinant hK5, fluorogenic AMC substrate cleavage | inhibition, % at 5 µM | 0.59% of 210,000 active | AID 873, 2007;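 active means inhibition of 40% or more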;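 further: 0% = enzyme controls without compound and 100% = no-enzyme blanks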
Calpain2 inh: inhibitors of pig calpain II, primary screen, biochemical, fluorogenic peptide substrate, 1536-well; purified calpain II, 30 min; inhibition, % at 16 µM; 0.37% of 220,000 active; AID 1236, 2008;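 active means inhibition above about 50%, limit read from the data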
Starred values were filed as active, the others as inactive.

For COc1ccc(C(=O)N2CCOC2CNC(=O)C(=O)NCc2ccc(Cl)cc2)cc1 (stereo not given) the results were Furin inhibitor -15, thrombin 1536 -5, FXIIa inh 1536 5, FXIa inh 1536 -6, KLK5 inh -10 and Calpain2 inh -18.
Screening CCSC1=N/C(=C\C=C2/Oc3ccccc3N2CC)C(=O)S1 returned Furin inhibitor -25, thrombin 1536 -6, FXIIa inh 1536 3, FXIa inh 1536 -3, KLK5 inh 2 and Calpain2 inh 14.
Screening FC(F)(F)c1cccc(NC(=S)Nc2cccc(NC(=S)Nc3cccc(C(F)(F)F)c3)n2)c1 returned Furin inhibitor -15, thrombin 1536 -5, FXIIa inh 1536 2, FXIa inh 1536 -1, KLK5 inh -3 and Calpain2 inh -7.
For Cc1cccc2[nH]c3c(N4CC=C(c5ccc(F)cc5)CC4)ncnc3c12 the results were Furin inhibitor -34, thrombin 1536 -3, FXIIa inh 1536 1, FXIa inh 1536 6, KLK5 inh 4 and Calpain2 inh -21.
Screening CC1=C(C(=O)Nc2ccccc2)C(c2ccc(O)cc2)N2C(=O)CSC2=N1 (stereo not given) returned Furin inhibitor -2, thrombin 1536 43*, FXIIa inh 1536 16, FXIa inh 1536 7, KLK5 inh 37 and Calpain2 inh 7.
O=C(O)c1ccccc1OC(=O)C12CC3CC(CC(C3)C1)C2 was read as Furin inhibitor -20, thrombin 1536 -4, FXIIa inh 1536 5, FXIa inh 1536 -3, KLK5 inh 1 and Calpain2 inh -21.
`CN(C)c1ccc(/C=N/NC(=O)CCCCCNC(=O)c2ccccc2)cc1` gave Furin inhibitor 16, thrombin 1536 15, FXIIa inh 1536 21, FXIa inh 1536 7, KLK5 inh 80* and Calpain2 inh -74.
O=C(NN1C(=O)c2ccccc2NC1c1ccco1)c1ccc([N+](=O)[O-])cc1 (stereo not given) was read as Furin inhibitor -23, thrombin 1536 -1, FXIIa inh 1536 3, FXIa inh 1536 3, KLK5 inh 1 and Calpain2 inh 62*.
Screening CCc1ccc(C(=O)COC(=O)c2cccc(N3C(=O)c4c(C)nc5ccccc5c4C3=O)c2)cc1 returned Furin inhibitor -12, thrombin 1536 9, FXIIa inh 1536 17, FXIa inh 1536 0, KLK5 inh 51* and Calpain2 inh -18.
Screening Cc1cccc(Cn2c(=O)n(Cc3ccco3)c(=O)c3ccccc32)c1 returned Furin inhibitor -10, thrombin 1536 -2, FXIIa inh 1536 6, FXIa inh 1536 -2, KLK5 inh 4 and Calpain2 inh 55*.
`COc1ccc(N/C(=N\c2nc(C)cc(C)n2)NC(C)=O)cc1OC` gave Furin inhibitor -24, thrombin 1536 50*, FXIIa inh 1536 13, FXIa inh 1536 1, KLK5 inh -5 and Calpain2 inh -33.
Screening O=C(N[C@H](C(=O)O)c1ccccc1)C1CCC(Cn2nnc3ccccc3c2=O)CC1 (stereo not given in full) returned Furin inhibitor -6, thrombin 1536 10, FXIIa inh 1536 43*, FXIa inh 1536 28, KLK5 inh 18 and Calpain2 inh 17.
For CCN1CCN(c2cc(C(C)(C)C)nc3c(-c4ccccc4)c(C)nn23)CC1 the results were Furin inhibitor 4, thrombin 1536 13, FXIIa inh 1536 2, FXIa inh 1536 0, KLK5 inh 47* and Calpain2 inh -29.
Screening Cn1c(CSCc2ccccc2Cl)n[nH]c1=S returned Furin inhibitor -18, thrombin 1536 -6, FXIIa inh 1536 6, FXIa inh 1536 0, KLK5 inh 4 and Calpain2 inh 34.
Screening CCOc1ccc(NC(=O)CS(=O)(=O)c2cn(CC)c3ccccc23)cc1 returned Furin inhibitor -34, thrombin 1536 2, FXIIa inh 1536 14, FXIa inh 1536 11, KLK5 inh -1 and Calpain2 inh 24.
`C=CCSc1nc(C)c(CC=C)c(=O)[nH]1` gave Furin inhibitor -17, thrombin 1536 0, FXIIa inh 1536 53*, FXIa inh 1536 30, KLK5 inh 2 and Calpain2 inh 30.
Screening O=C(O)c1ccc(N/N=C/c2ccc(OC(=O)c3cccc(Cl)c3)cc2)cc1 returned Furin inhibitor -10, thrombin 1536 -2, FXIIa inh 1536 9, FXIa inh 1536 0, KLK5 inh 5 and Calpain2 inh 55*.
